We go through five molecules from ChEMBL document CHEMBL1158033, “C-26 and C-30 apocarotenoids from seeds of Ditaxis heterantha with antioxidant activity and protection against DNA oxidative damage” (J Nat Prod, 2006).

Each structure is given as a SMILES string.

Series [1] in a line: Antiradical activity assessed as DPPH radical scavenging activity at 1050 uM by spectrophotometry relative to control. In kind it is physicochemical. An outline of the steps:
(§1)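 Sample (150–1500 μM; MeOH, or Et2O for lycopene, β-carotene, astaxanthin) added to 150 μM DPPH in MeOH and kept in the dark at ~20 °C for 60 min. Absorbance read at 520 nm. Activity = 100 × (1 − Asample/Acontrol), with control lacking sample. Triplicates; Tukey's test and Pearson correlation.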

Series [2] in a line: Antiradical activity assessed as DPPH radical scavenging activity at 1500 uM by spectrophotometry relative to control. Format: physicochemical. An outline of the steps:
as §1
Background: DPPH is a stable violet radical that fades when it is reduced.

Series [3] can be described thus: Antigenotoxic activity against H2O2-induced oxidative DNA damage in rat lymphocyte assessed as cauda tail moment at 500 uM by comet assay. In kind it is functional. An outline of the steps:
(§2)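 Rat peripheral blood mononuclear cells isolated on Histopaque 1077, 1×10^7 cells/mL in cold PBS pH 7.4, viability >90% by trypan blue. Cells preincubated with sample in DMSO (5%) at 37 °C for 30 min, then H2O2 1 mM final, 37 °C for 10 min. Alkaline comet assay, ethidium bromide stain, image analysis of 50 cells, 400×. Mean ± SE of four values, one-way ANOVA.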

Series [4] has as its system Lymphocyte. As to the kind of experiment: Antigenotoxic activity against H2O2-induced oxidative DNA damage in rat lymphocyte assessed as cauda tail moment at 1000 uM by comet assay. In kind it is functional. An outline of the steps:
as §2

Series [5] in a line: Antigenotoxic activity against H2O2-induced oxidative DNA damage in rat lymphocyte assessed as olive tail moment at 500 uM by comet assay. Format: functional. An outline of the steps: as §2
Series [6] can be described thus: Antigenotoxic activity against H2O2-induced oxidative DNA damage in rat lymphocyte assessed as tail length at 500 uM by comet assay. In kind it is functional. An outline of the steps:
as §2

Series [7] in a line: Antigenotoxic activity against H2O2-induced oxidative DNA damage in rat lymphocyte assessed as tail length at 1000 uM by comet assay. In kind it is functional. A digest of the protocol:
as §2

Series [8] can be described thus: Antigenotoxic activity against H2O2-induced oxidative DNA damage in rat lymphocyte assessed as olive tail moment at 1000 uM by comet assay. In kind it is functional. An outline of the steps:
as §2

Series [9] is described as follows: Antiradical activity assessed as DPPH radical scavenging activity at 750 uM by spectrophotometry relative to control. Format: physicochemical. An outline of the steps: as §1
The nature of series [10]: Antiradical activity assessed as DPPH radical scavenging activity at 150 uM by spectrophotometry relative to control. In kind it is physicochemical. An outline of the steps:
as §1

For the molecule `CC1=C(/C=C/C(C)=C/C=C/C(C)=C/C=C/C=C(C)/C=C/C=C(C)/C=C/C2=C(C)C(=O)[C@@H](O)CC2(C)C)C(C)(C)C[C@H](O)C1=O` [ASTAXANTHIN], the Activity entry is reported as “Active” in series [1] and 52% in series [2].
Take `CC1=C(/C=C/C(C)=C/C=C/C(C)=C/C=C/C=C(C)/C=C/C=C(C)/C=C/C2=C(C)CCCC2(C)C)C(C)(C)CCC1` [BETA CAROTENE]: the Activity result was “Active” in [1] and 36% in [2].
Regarding `COC(=O)/C(C)=C/C=C/C(C)=C/C=C/C=C(C)/C=C/C=C(C)/C=C/[C@]12O[C@@H](CC1(C)C)C[C@]2(C)O` [DITAXIN], the Activity is 18.8 a.u in series [3]; 12.27 a.u in series [4]; “Active” in [1]; 11.58 a.u in series [5]; 35.94 um in series [6]; 12% in series [2]. Further, the Activity in series [7] was found to be 28.15 um; in series [8], 8.21 a.u.
`COC(=O)/C(C)=C/C=C/C=C(C)/C=C/C=C(C)/C=C/[C@@H]1C(C)=CC(=O)CC1(C)C` [HETERANTHIN]: the Activity in [3] is 17.02 a.u; in series [4] it was 6.24 a.u; in [9] it was “Active”; in series [1] it was “Active”; in series [5], 10.8 a.u; in series [10], “Active”. For the same molecule, the Activity in [6] was found to be 34.13 um; in series [2], 21%; in series [7], 20.93 um; in series [8], 4.4 a.u.
For `CC(C)=CCC/C(C)=C/C=C/C(C)=C/C=C/C(C)=C/C=C/C=C(C)/C=C/C=C(C)/C=C/C=C(\C)CCC=C(C)C` [LYCOPENE], the Activity result in series [1] is reported as “Active”; in series [2] it was 36%.
